Results as given in ChEMBL document CHEMBL1138555, “N-acylated and N,N'-diacylated imidazolidine-2-thione derivatives and N,N'-diacylated tetrahydropyrimidine-2(1H)-thione analogues: synthesis and antiproliferative activity” (Eur J Med Chem, 2009).

Experiments:
HOP-62 = assay: Growth inhibition of human HOP62 cells after 48 hrs by sulforhodamine B assay; format: functional; details: HOP-62, 48 h
Outline: (§1)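 NCI screen panel. Five 10-fold concentrations from 10^-4 to 10^-8 M. Exposure for the last 48 h of a 72 h incubation. Growth estimated by sulforhodamine B protein assay. GI50 is the concentration giving 50% growth inhibition. Where that level was not reached or was exceeded, the value is given as above or below the highest or lowest concentration tested.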

MOLT-4 = assay: Growth inhibition of human MOLT4 cells after 48 hrs by sulforhodamine B assay; format: functional; details: MOLT-4, 48 h; outline: as §1
CAKI-1 = assay: Growth inhibition of human Caki1 cells after 48 hrs by sulforhodamine B assay; format: functional; details: CAKI-1, 48 h; outline: as §1
SN12C = assay: Growth inhibition of human SN12C cells after 48 hrs by sulforhodamine B assay; format: functional
Outline: (§2)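 NCI in vitro panel screen. Compounds tested at five 10-fold dilutions, 10^-4 to 10^-8 M. Cells in 96-well plates were exposed for the last 48 h of a 72 h incubation. Viability/growth was read by sulforhodamine B protein assay. GI50 is the concentration giving 50% growth inhibition. Values beyond the tested range are reported as greater or less than the maximum or minimum concentration.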

OVCAR-3 = assay: Growth inhibition of human OVCAR-3 cells after 48 hrs by sulforhodamine B assay; format: functional; details: OVCAR-3, 48 h; outline: as §1
IGROV-1 = assay: Growth inhibition of human IGROV1 cells after 48 hrs by sulforhodamine B assay; format: functional; details: IGROV-1, 48 h; outline: as §1
EKVX = assay: Growth inhibition of human EKVX cells after 48 hrs by sulforhodamine B assay; format: functional; outline: as §1
UACC-62 = assay: Growth inhibition of human UACC62 cells after 48 hrs by sulforhodamine B assay; format: functional; details: UACC-62, 48 h; outline: as §2
SNB-19 = assay: Growth inhibition of human SNB19 cells after 48 hrs by sulforhodamine B assay; format: functional; details: SNB-19, 48 h; outline: as §2
LOX IMVI = assay: Growth inhibition of human LOXIMVI cells after 48 hrs by sulforhodamine B assay; format: functional; outline: as §1
PC-3 = assay: Growth inhibition of human PC3 cells after 48 hrs by sulforhodamine B assay; format: functional; details: PC-3, 48 h; outline: as §1
HCT-116 = assay: Growth inhibition of human HCT116 cells after 48 hrs by sulforhodamine B assay; format: functional; details: HCT-116, 48 h; outline: as §1
MDA-N = assay: Growth inhibition of human MDA-N cells after 48 hrs by sulforhodamine B assay; format: functional
Outline: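 NCI screen panel. Five 10-fold concentrations from 10^-4 to 10^-8 M. Exposure for the last 48 h of a 72 h incubation. Growth estimated by sulforhodamine B protein assay. Where that level was not reached or was exceeded, the value is given as above or below the highest or lowest concentration tested.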

HT-29 = assay: Growth inhibition of human HT-29 cells after 48 hrs by sulforhodamine B assay; format: functional; details: HT-29, 48 h; outline: as §1
[1] = Growth inhibition of human Hs 578T cells after 48 hrs by sulforhodamine B assay; format: functional; outline: as §1
MDA-MB-435 = assay: Growth inhibition of human MDA-MB-435 cells after 48 hrs by sulforhodamine B assay; format: functional; details: MDA-MB-435, 48 h; outline: as §1
MCF7 = assay: Growth inhibition of human MCF7 cells after 48 hrs by sulforhodamine B assay; format: functional; details: MCF7, 48 h; outline: as §1
Malme-3M = assay: Growth inhibition of human MALME-3M cells after 48 hrs by sulforhodamine B assay; format: functional; outline: as §1
HL-60(TB) = assay: Growth inhibition of human HL-60(TB) cells after 48 hrs by sulforhodamine B assay; format: functional; details: HL-60, 48 h
Outline: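 NCI 60-cell-line screen protocol: cells exposed to compound at five 10-fold dilutions from 10^-4 to 10^-8 M for the last 48 h of a 72 h incubation. Sulforhodamine B protein assay estimated viability/growth. GI50 (50% growth inhibition) derived; where not reached or exceeded, reported as greater or less than the highest or lowest concentration tested.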

MT4 = assay: Antiproliferative activity against human MT4 cells assessed as reduction of growth by MTT assay; format: functional, cell-based
Outline: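 MT-4 lymphoblastoid T cells (ATCC) in RPMI 1640 with 10% FCS, penicillin/streptomycin, checked for mycoplasma. 1 × 10⁴ mock-infected cells per well with serial dilutions from a 100 mM DMSO stock. Incubated 4 days at 37 °C, viable cells counted by MTT. IC50 versus untreated controls by linear regression. Mean of three separate experiments.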

CCRF-CEM = assay: Growth inhibition of human CCRF-CEM cells after 48 hrs by sulforhodamine B assay; format: functional; outline: as §1
M14 = assay: Growth inhibition of human M14 cells after 48 hrs by sulforhodamine B assay; format: functional; details: M14, 48 h; outline: as §1
SF-268 = assay: Growth inhibition of human SF268 cells after 48 hrs by sulforhodamine B assay; format: functional; details: SF-268, 48 h; outline: as §1
SW-620 = assay: Growth inhibition of human SW620 cells after 48 hrs by sulforhodamine B assay; format: functional; details: SW-620, 48 h; outline: as §2
NCI-H322M = assay: Growth inhibition of human NCI-H322M cells after 48 hrs by sulforhodamine B assay; format: functional; outline: as §1
SNB-75 = assay: Growth inhibition of human SNB75 cells after 48 hrs by sulforhodamine B assay; format: functional; details: SNB-75, 48 h; outline: as §2
UO-31 = assay: Growth inhibition of human UO31 cells after 48 hrs by sulforhodamine B assay; format: functional; details: UO-31, 48 h; outline: as §2
T47D = assay: Growth inhibition of human T47D cells after 48 hrs by sulforhodamine B assay; format: functional; outline: as §2
ACHN = assay: Growth inhibition of human ACHN cells after 48 hrs by sulforhodamine B assay; format: functional; outline: as §1
HOP-92 = assay: Growth inhibition of human HOP92 cells after 48 hrs by sulforhodamine B assay; format: functional; details: HOP-92, 48 h; outline: as §1
OVCAR-5 = assay: Growth inhibition of human OVCAR5 cells after 48 hrs by sulforhodamine B assay; format: functional; details: OVCAR-5, 48 h; outline: as §1
SK-OV-3 = assay: Growth inhibition of human SKOV3 cells after 48 hrs by sulforhodamine B assay; format: functional; details: SK-OV-3, 48 h; outline: as §1
MDA-MB-231 = assay: Growth inhibition of human MDA-MB-231 cells after 48 hrs by sulforhodamine B assay; format: functional; details: MDA-MB-231, 48 h; outline: as §1
UACC-257 = assay: Growth inhibition of human UACC257 cells after 48 hrs by sulforhodamine B assay; format: functional; details: UACC-257, 48 h; outline: as §2
KM12 = assay: Growth inhibition of human KM12 cells after 48 hrs by sulforhodamine B assay; format: functional; details: KM12, 48 h; outline: as §1
HCT-15 = assay: Growth inhibition of human HCT15 cells after 48 hrs by sulforhodamine B assay; format: functional; details: HCT-15, 48 h; outline: as §1
U-251 = assay: Growth inhibition of human U251 cells after 48 hrs by sulforhodamine B assay; format: functional; details: U-251, 48 h; outline: as §2
OVCAR-4 = assay: Growth inhibition of human OVCAR4 cells after 48 hrs by sulforhodamine B assay; format: functional; details: OVCAR-4, 48 h; outline: as §1
NCI-H460 = assay: Growth inhibition of human NCI-H460 cells after 48 hrs by sulforhodamine B assay; format: functional; details: NCI-H460, 48 h; outline: as §1
COLO 205 = assay: Growth inhibition of human COLO205 cells after 48 hrs by sulforhodamine B assay; format: functional; details: COLO 205, 48 h; outline: as §1

Row | SMILES | GI50 (HOP-62) [µM] | GI50 (MOLT-4) [µM] | GI50 (CAKI-1) [µM] | GI50 (SN12C) [µM] | GI50 (OVCAR-3) [µM] | GI50 (IGROV-1) [µM] | GI50 (EKVX) [µM] | GI50 (UACC-62) [µM] | GI50 (SNB-19) [µM] | GI50 (LOX IMVI) [µM] | GI50 (PC-3) [µM] | GI50 (HCT-116) [µM] | GI50 (MDA-N) [µM] | GI50 (HT-29) [µM] | GI50 [1] [µM] | GI50 (MDA-MB-435) [µM] | GI50 (MCF7) [µM] | GI50 (Malme-3M) [µM] | GI50 (HL-60(TB)) [µM] | IC50 (MT4) [µM] | also measured
1 | O=C(c1ccco1)N1CCN(C(=O)c2ccco2)C1=S | 8.7 | 0.3 | 5.1 | 3.5 | 2.7 | 6.7 | 13.4 | 3.2 | 25.4 | 3.4 | 3.9 | 7.3 | 5 | 5 | 6.8 | 4 | 3 | 3.7 | 4 | 7.4 | GI50 (CCRF-CEM): 1.2 µM; GI50 (M14): 7.7 µM; GI50 (SF-268): 2.7 µM; GI50 (SW-620): 5.5 µM; GI50 (NCI-H322M): 15.7 µM; GI50 (SNB-75): 10.4 µM; GI50 (UO-31): 3.7 µM; GI50 (T47D): 4.9 µM; GI50 (ACHN): 4.7 µM; GI50 (HOP-92): 12.7 µM; GI50 (OVCAR-5): 17.8 µM; GI50 (SK-OV-3): 16 µM; GI50 (MDA-MB-231): 12.2 µM; GI50 (UACC-257): 4.6 µM; GI50 (KM12): 4 µM; GI50 (HCT-15): 4.1 µM; GI50 (U-251): 9 µM; GI50 (OVCAR-4): 15.6 µM; GI50 (NCI-H460): 3.3 µM; GI50 (COLO 205): 9.4 µM
2 | O=CN1CCN(C(=O)c2ccco2)C1=S | 12 | 4.6 | 5.1 | 5.3 | 4.2 | 7.5 | 13.7 | 5 | 24.6 | 3.4 | 5 | 10.2 | 9.1 | 7.5 | 11 | 6.4 | 2.7 | 8.3 | 2.8 | 9 | GI50 (CCRF-CEM): 3.6 µM; GI50 (M14): 10.7 µM; GI50 (SF-268): 3.9 µM; GI50 (SW-620): 5.5 µM; GI50 (NCI-H322M): 18.5 µM; GI50 (SNB-75): 8.6 µM; GI50 (UO-31): 4.5 µM; GI50 (T47D): 4 µM; GI50 (ACHN): 6.5 µM; GI50 (HOP-92): 11.5 µM; GI50 (OVCAR-5): 18 µM; GI50 (SK-OV-3): 26.6 µM; GI50 (MDA-MB-231): 15.9 µM; GI50 (UACC-257): 11.7 µM; GI50 (KM12): 5.3 µM; GI50 (HCT-15): 5.6 µM; GI50 (U-251): 14.1 µM; GI50 (OVCAR-4): 18.6 µM; GI50 (NCI-H460): 7.3 µM; GI50 (COLO 205): 8.7 µM
